Measurements taken from ChEMBL document CHEMBL2390868, “Design and synthesis of dimethylaminomethyl-substituted curcumin derivatives/analogues: potent antitumor and antioxidant activity, improved stability and aqueous solubility compared with curcumin” (Bioorg Med Chem Lett, 2013).

Experiments:
[1] = system: HepG2; assay: Cytotoxicity against human HepG2 cells assessed as growth inhibition after 72 hrs by MTT assay; type: functional, cell-based; conditions: HepG2, 72 h
[2] = system: SGC-7901; assay: Cytotoxicity against human SGC7901 cells assessed as growth inhibition after 72 hrs by MTT assay; type: functional, cell-based; conditions: SGC-7901, 72 h
[3] = Aqueous solubility of the compound by UV-vis absorption spectroscopic analysis; type: physicochemical
[4] = system: Radical scavenging activity; assay: Antioxidant activity assessed as DPPH free radical scavenging activity at 20 uM relative to control; type: functional
[5] = Antioxidant activity assessed as galvinoxyl free radical scavenging activity at 100 uM relative to control; type: functional
[6] = system: Radical scavenging activity; assay: Antioxidant activity assessed as DPPH free radical scavenging activity at 2 uM relative to control; type: functional
[7] = system: Radical scavenging activity; assay: Antioxidant activity assessed as DPPH free radical scavenging activity; type: functional
[8] = Antioxidant activity assessed as galvinoxyl free radical scavenging activity at 2 uM relative to control; type: functional
[9] = system: Radical scavenging activity; assay: Antioxidant activity assessed as DPPH free radical scavenging activity at 100 uM relative to control; type: functional
[10] = Antioxidant activity assessed as galvinoxyl free radical scavenging activity at 10 uM relative to control; type: functional
[11] = Antioxidant activity assessed as galvinoxyl free radical scavenging activity at 1 uM relative to control; type: functional
[12] = Antioxidant activity assessed as galvinoxyl free radical scavenging activity; type: functional
[13] = Antioxidant activity assessed as galvinoxyl free radical scavenging activity at 20 uM relative to control; type: functional
[14] = system: A549; assay: Cytotoxicity against human A549 cells assessed as growth inhibition after 72 hrs by MTT assay; type: functional, cell-based; conditions: A549, 72 h
[15] = system: HCT-116; assay: Cytotoxicity against human HCT116 cells assessed as growth inhibition after 72 hrs by MTT assay; type: functional, cell-based; conditions: HCT-116, 72 h
[16] = system: Radical scavenging activity; assay: Antioxidant activity assessed as DPPH free radical scavenging activity at 10 uM relative to control; type: functional
[17] = system: Radical scavenging activity; assay: Antioxidant activity assessed as DPPH free radical scavenging activity at 1 uM relative to control; type: functional
[18] = system: HepG2; assay: Cell cycle arrest in human HepG2 cells assessed as accumulation at G2/M phase at 30 uM after 12 hrs by propidium iodide staining-based FACS flow cytometric analysis (reference value: 33.98%); type: functional
[19] = system: HepG2; assay: Cell cycle arrest in human HepG2 cells assessed as accumulation at S phase at 30 uM after 12 hrs by propidium iodide staining-based FACS flow cytometric analysis (reference value: 22.47%); type: functional
[20] = system: HepG2; assay: Cell cycle arrest in human HepG2 cells assessed as accumulation at G0/G1 phase at 30 uM after 12 hrs by propidium iodide staining-based FACS flow cytometric analysis (reference value: 22.94%); type: functional
[21] = Stability of the compound in phosphate-buffered solution assessed as drug degradation under daylight condition at […] measured within 120 mins by UV-vis absorption spectroscopic analysis in absence of FBS; type: physicochemical; conditions: buffer, 2 h
How it was run: (§1)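 Absorbance at 410 nm followed over time in phosphate-buffered solution (pH 7.4) under daylight, without or with 0.1% FBS; stability expressed as A/A0 relative to the 0 min reading.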

[22] = Stability of the compound in phosphate-buffered solution assessed as drug degradation under daylight condition at […] measured within 120 mins by UV-vis absorption spectroscopic analysis in presence of FBS; type: physicochemical; conditions: buffer, 2 h; how it was run: as §1
[23] = system: HepG2; assay: Ratio of curcumin IC50 to compound IC50 for human HepG2 cells; type: functional
[24] = system: HCT-116; assay: Ratio of curcumin IC50 to compound IC50 for human HCT116 cells; type: functional

IC50 [7] [µM] | IC50 [12] [µM] | Stability [21] | Stability [22] | SMILES | IC50 [1] [µM] | IC50 [2] [µM] | Activity [4] [%] | Activity [5] [%] | Activity [6] [%] | Activity [8] [%] | Activity [9] [%] | Activity [10] [%] | Activity [11] [%] | Activity [13] [%] | IC50 [14] [µM] | IC50 [15] [µM] | Activity [16] [%] | Activity [17] [%] | other results
2 | 65.9 |  |  | CN(C)Cc1cc(/C=C2\CCC/C(=C\c3cc(CN(C)C)c(O)c(CN(C)C)c3)C2=O)ccc1O | 49.5 | 45.3 | 85.7 | 52.3 | 54.5 | 21.3 | 90.3 | 36.5 | 13.4 | 38.7 | 35.5 | 64.7 | 66.6 | 25.9 | 
 |  | Stable | Stable | CN(C)Cc1cc(/C=C2\CCC/C(=C\c3ccc(O)c(CN(C)C)c3)C2=O)ccc1O |  |  |  |  |  |  |  |  |  |  |  |  |  |  | 
2.3 | 45 |  |  | CN(C)Cc1cc(/C=C2\CC/C(=C\c3ccc(O)c(CN(C)C)c3)C2=O)ccc1O | 43.6 | 57.3 | 86.8 | 71.8 | 54 | 13.3 | 90.4 | 30.6 | 3.8 | 46.8 | 78.1 | 142 | 67.4 | 24.8 | 
4.8 | 16.3 | Stable | Stable | COc1cc(/C=C2\CCC/C(=C\c3cc(CN(C)C)c(O)c(OC)c3)C2=O)cc(CN(C)C)c1O | 24.3 | 25.8 | 82.8 | 58.9 | 40.1 | 21.1 | 86.3 | 38.9 | 8.3 | 52.9 | 51.8 | 65.9 | 55 | 24.7 | 

The remaining lines, values behind:

SMILES | IC50 [7] [µM] | IC50 [12] [µM] | Stability [21] | Stability [22] | IC50 [1] [µM] | IC50 [2] [µM] | Activity [4] [%] | Activity [5] [%] | Activity [6] [%] | Activity [8] [%] | Activity [9] [%] | Activity [10] [%] | Activity [11] [%] | Activity [13] [%] | IC50 [14] [µM] | IC50 [15] [µM] | Activity [16] [%] | Activity [17] [%] | other results
COc1cc(/C=C/C(=O)CC(=O)/C=C/c2ccc(O)c(C[N+](C)(C)C)c2)ccc1O |  |  |  |  | 126 | 321 |  |  |  |  |  |  |  |  |  |  |  |  | 
CN(C)Cc1cc(/C=C2\CCC/C(=C\c3ccc(O)c(CN(C)C)c3)C2=O)ccc1O.Cl.Cl |  |  |  |  |  |  |  |  |  |  |  |  |  |  |  |  |  |  | solubility [3]: 303 mg/mL
COc1cc(/C=C/C(=O)CC(=O)/C=C/c2ccc(O)c(OC)c2)ccc1O [CURCUMIN] | 26.5 | > 100 |  |  | 78.7 | 29 | 42 | 45 | 2.4 | 5.8 | 87.2 | 13.7 | 4.6 | 22.2 | 32.2 | 41.5 | 23.1 | 0.3 | Activity [18]: 50.2%; Activity [19]: 29.33%; Activity [20]: 20.46%
COc1cc(/C=C2\CC/C(=C\c3cc(CN(C)C)c(O)c(OC)c3)C2=O)cc(CN(C)C)c1O | 1.8 | 56.3 |  |  | 46.2 |  | 82 | 58.6 | 47.9 | 12.8 | 88.6 | 35.3 | 8.6 | 48 |  | 24.4 | 50.9 | 38.6 | 
CN(C)Cc1cc(/C=C/C(=O)/C=C/c2ccc(O)c(CN(C)C)c2)ccc1O.Cl.Cl |  |  |  |  |  |  |  |  |  |  |  |  |  |  |  |  |  |  | solubility [3]: 368 mg/mL
COc1cc(/C=C/C(=O)CC(=O)/C=C/c2ccc(O)c(CN(C)C)c2)ccc1O | 18.6 | 66.6 | Unstable | Unstable | 5.2 | 23.5 | 51.7 | 51.9 | 5 | 3.1 | 91.2 | 16.5 | 0 | 37.8 | 20.2 | 3.7 | 23.4 | 1.1 | Activity [18]: 24.97%; Activity [19]: 45.63%; Ratio IC50 [23]: >10; Ratio IC50 [24]: >10; Activity [20]: 29.4%
